# Hits are enriched below; roughly 3% of the tested compounds scored in any of these assays.
# PvdQ inh = P. aeruginosa PvdQ acylase inhibition; inhibition, % at 10 µM; actives 0.063% (n = 340,000); AID 488965; purified PvdQ acylase, fluorescence plate reader; in the data active = inhibition above about 30%, passing the limit was not always enough; inconclusive = no clear call, values can overlap the other calls;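 also: 0% = vehicle neutral wells and 100% = reference inhibitor wells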
# N-glyco inh = N-linked glycosylation inhibition; actives 0.23% (n = 360,000); reporter increase, % at 12.5 µM; D54 ERlucT glycosylation luciferase reporter, 24 h; percent of 100 nM tunicamycin response; AID 588692;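 active = mean luciferase reporter signal, scaled so untreated is 0 and the glycosylation-blocking control 100, at or above a set limit in every replicate; inconclusive = mean reaches the limit but not every replicate does; inactive = mean below the limit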;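 also: luciferase carries N-glycosylation sites so blocking glycosylation raises the light; 0% = median of neutral control wells and 100% = median of 100 nM tunicamycin wells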
# PfHsp90 yeast 2 = inhibits growth of yeast expressing Plasmodium falciparum Hsp90; S. cerevisiae expressing PfHsp90, BacTiter-Glo ATP, 48 h; yeast lacking PDR1 and PDR3 efflux regulators; inhibition, % at 9.4 µM; actives 0.32% (n = 310,000); AID 504621;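 active = every replicate shows inhibition above about 80%, whatever the replicate mean, limit read from the data; inconclusive = mean inhibition reaches the set limit but some replicate falls short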;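 also: 0% = DMSO neutral controls and 100% = 20 µM radicicol positive controls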
# HSF1 activator = increases HSF-1 driven luciferase reporter signal; NIH3T3-HGL HSF-1 luciferase reporter, MG132, 8 h; 100% = twice DMSO control signal; activation, % at 9 µM; actives 1.7% (n = 300,000); AID 504408;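 active = mean replicate activation of at least 50% with a set share of replicates each reaching 50%; inconclusive = only one of those two conditions met; inactive = mean below 50% and too few replicates reaching it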;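 also: 0% = median of the neutral control wells and 100% = twice that signal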
# T cruzi inh = T. cruzi replication inhibition; T. cruzi beta-gal in NIH3T3, luminescence, 90 h; inhibition, % (test concentration not listed); actives 1.4% (n = 300,000);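 active = mean inhibition across valid replicates above about 55%, limit read from the data; inconclusive = mean below that limit but half or more replicates reach it; inactive = mean below it, under half of replicates reach it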;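 also: signal also drops with host cell toxicity which is not excluded here; 0% = plate median of DMSO wells and 100% = zero luminescence signal; higher percent means less beta-gal luminescence so fewer parasites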
#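 Material: NIH/3T3 host cells with β-galactosidase reporter T. cruzi; Input: 5,000 host fibroblasts per well; Medium: DMEM, 2% fetal bovine serum; Compound: 50 nL DMSO compound solution per well; Schedule: 3 h host attachment, then at least 90 h co-culture; Detection: luminescent β-galactosidase signal after 60 min lysis.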
# CaV13 FRET inh = Primary screen for inhibitors of IQ motif and Ca2+-dependent inactivation inhibitor domain binding in CACNA1D, Förster resonance energy transfer in living cells, …; HEK cells, CFP/YFP FRET ICDI-IQ, plate reader, 10 min; percent FRET-ratio fall versus neutral wells; inhibition, % at 12.3 µM; actives 0.098% (n = 340,000);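 active = mean replicate inhibition of at least 30% and at least 1% of replicates passing that level; inconclusive = only one of the two criteria is met; inactive = neither criterion is met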;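 also: 0% = median of the neutral control wells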
# * hit, by the source's call; ? = inconclusive; . = not tested or not shown; ! = repeats disagree.
SMILES,PvdQ inh,N-glyco inh,PfHsp90 yeast 2,HSF1 activator,T cruzi inh,CaV13 FRET inh
c1ccc(Nc2ccccc2)cc1,1.8,-0.9,.,-3.2,-1.0,-6.2
COc1ccc(C2CC(=O)C(c3ccc([N+](=O)[O-])cc3)=CN2Cc2ccccc2)cc1 (centres undefined),.,.,.,.,.,-12.0
CC(C)[C@@H]1NC(=O)[C@@H]2CSCCS(=O)(=O)N2C1=O,.,.,.,.,.,-4.3
Cc1ccc(S(=O)(=O)NN=CC=CC=NNS(=O)(=O)c2ccc(C)cc2)cc1,.,1.4,.,.,.,-7.4
CCOC(=O)C1CCN(C(c2cccnc2)c2c(NC(=O)c3ccco3)sc(C)c2C)CC1 (centres undefined),-6.8,-5.4,53.2,-1.5,65.3*,-3.5
CN(C)CCCN(C(=O)CCOc1ccccc1)c1nc2ccc(F)cc2s1,-24.6,-16.8,22.5,.,.,-1.8
CC(CC(=O)c1ccc(F)cc1)N1CCN(c2ccccc2)CC1 (centres undefined),-19.2,1.6,-28.1,.,.,-10.0
CC(=O)c1sc(NC(=O)Cc2c(F)cccc2Cl)nc1C,-6.7,2.8,-1.9,2.8,10.2,-6.6
COc1ccc(NC(=O)N2CCCCC2c2cccnc2)cc1 (centres undefined),-4.5,0.3,-3.3,-20.1,66.4*,-2.7
COC(=O)c1ccc(-c2cccc(CN3CCN(c4ncc(Cc5ccccc5)cn4)CC3)c2)cc1,.,.,.,.,.,-9.9
COC(=O)C1=C(C)N(Cc2ccccc2C(F)(F)F)C(=NCc2ccccc2)NC1CCc1ccccc1 (centres undefined),.,.,.,.,.,-5.4
CCOC(=O)[C@]12CCC=C1N(Cc1ccco1)C(=O)[C@H](CC(=O)N1CCCC1)C2,.,.,.,.,.,-9.6
C/C=C/c1ccc(OCCCCN2CCN(CC)CC2)c(OC)c1,-12.2,-1.9,-14.0,2.7,17.2,-0.9
COc1ccc(NC(=O)C2CCCN(C(=O)NC3CCCCC3)C2)cc1OC (centres undefined),34.3*,1.9,.,7.6,-4.7,-4.4
Nc1[nH]c(C(=O)c2ccc(Br)cc2)c(-c2ccc(Cl)cc2[N+](=O)[O-])c1C(=O)NCCc1c[nH]c2ccccc12,.,.,.,.,.,-8.9
O=C(Nc1nnc(-c2ccc(F)cc2)o1)c1cc(Cl)sc1Cl,14.8,0.6,80.0*,-7.7,15.7,-4.4
COC(=O)[C@@H]1ON2OCC(C)=C3CCCC[C@@]32[C@H]1C(=O)OC,.,.,.,.,.,-10.8
CCOc1cccc(C(=O)Nc2cccc(-c3nnc(-c4ccc(C)cc4)o3)c2)c1,-4.5,98.5*,-6.3,-5.5,3.2,-8.0
CCc1ccc(CN(C)CC(=O)Nc2ccc(S(=O)(=O)N3CCOCC3)cc2)cc1,-13.3,-3.8,-13.6,.,.,-5.4
N=c1c(S(=O)(=O)c2ccccc2)cc2c(=O)n3ccccc3nc2n1Cc1ccco1,-15.0,2.4,-1.3,11.9,16.4,.
CC(C)(C)OC(=O)N[C@@H](Cc1ccccc1)c1nnc(S(=O)(=O)Cc2ccccc2)o1,.,.,.,.,.,-6.4
NC(=O)CC(NC(=O)Cc1cccc2ccccc12)c1ccc(NC2CCC2)c([N+](=O)[O-])c1 (centres undefined),-11.8,3.1,0.8,-0.5,-16.4,-12.1
COc1ccc(C(=O)/C=C/C(=O)N(CC(=O)NC2CCCCC2)CC2CCCO2)c(O)c1 (centres undefined),-0.5,-16.3,4.4,3.7,49.6,-18.6
CCN(CC)S(=O)(=O)c1ccc(NC(=O)c2cc(C(=O)OC)cc([N+](=O)[O-])c2)cc1,-3.8,-2.7,-29.2,-4.7,?,-5.1
CCOC(=O)c1cnc(-n2nc(C)cc2C)nc1NC,2.3,3.7,.,-3.4,-7.9,-3.2
SMILES,PvdQ inh,N-glyco inh,PfHsp90 yeast 2,HSF1 activator,T cruzi inh,CaV13 FRET inh
COC(=O)C1C(=O)C2=C(CC1C)NC(C)=C(C(=O)OCc1ccc(OC)cc1)C2c1ccc(C)o1 (centres undefined),8.5,-2.7,-9.9,111.8*,0.1,-4.9
Cc1cc(C)n(-c2nc(Nc3ccccc3C)nc(-n3nc(C)cc3C)n2)n1,.,.,.,1.3,69.9*,.
Cc1nnc(C)n1/N=C/c1cc(Br)cc(Br)c1O,-3.9,-0.3,100.6*,9.8,8.2,.
Cc1cc(C)cc([C@H]2C[C@]34CN(C(=O)OC(C)(C)C)S(=O)(=O)[C@H]3C[C@H]2O4)c1,.,.,.,.,.,-4.8
COC(=O)[C@]1(CC(C)C)NC=C(C(=O)c2ccccc2)[C@@H]1c1cccc(C(F)(F)F)c1,.,.,.,.,.,-3.5
Clc1ccccc1-c1nnc(-c2ccc3c(c2)OCO3)o1,-18.2,-9.3,0.9,95.1*,-11.6,-0.4
O=C(COc1ccc(Cl)cc1)Nc1ccc2oc(-c3ccncc3)nc2c1,-11.8,-0.3,-10.6,5.7,-4.7,.
O=C(CCCN1C(=O)S/C(=C\C=C\c2ccccc2)C1=O)Nc1ccc(C(=O)O)cc1,-7.6,3.6,-69.0,28.3,-5.8,-2.5
O=C(Nc1cccc(NC(=O)c2ccc(-c3cccc(Br)c3)o2)c1)c1ccco1,-6.7,-4.2,16.3,16.4,54.6*,-7.4
Cc1ccc(C(=O)CSc2nnnn2C(C)C)c(C)c1,-10.9,-20.2,31.2,54.0*,11.6,-6.0
Nc1n[nH]c(N)c1N=Nc1ccc2c(c1)OCO2,-10.0,-4.8,-11.2,40.7,74.1*,-6.6
O=C1CC(N(O)C2CC(=O)N(Cc3ccccc3)C2=O)C(=O)N1Cc1ccccc1 (centres undefined),-6.7,-0.2,-2.1,56.8*,-17.1,-3.7
COc1ccc(NC(=O)c2cc(C3CCCCN3S(=O)(=O)c3c(C)noc3C)on2)c(C)c1 (centres undefined),.,-1.7,.,.,.,-5.4
Cc1ccc(Cl)cc1NC(=O)C[n+]1ccc(Cc2ccc([N+](=O)[O-])cc2)cc1,-7.7,8.7,-3.8,65.0*,-10.4,-0.9
COc1cnc(-c2ccccn2)nc1NC(C)C,-5.2,-14.8,1.6,-35.3,76.9*,-4.3
CN(C)CCCN(C(=O)CCc1ccccc1)c1nc2c(F)cccc2s1,-10.5,1.4,-3.9,-4.4,58.4*,-8.6
CN1CCN(c2nc3ccccn3c(=O)c2/C=C(\C#N)S(=O)(=O)c2ccccc2)CC1,-9.6,2.8,-22.2,10.8,12.0,99.1*
Cc1c(C(=O)Nc2ccc(-c3nnc4n3CCCCC4)cc2)oc2c1ccc1ccccc12,6.0,10.2,-20.7,13.5,55.9*,-2.6
CCN1C(=O)C(=O)c2cc(C)ccc21,-7.4,3.7,15.8,.,.,-9.5
CCC(=O)OCOc1ccc(/C=C2/CCC(CN(C)C)C2=O)cc1 (centres undefined),14.7,-8.2,143.0*,-24.2,.,-1.8
O=[N+]([O-])c1ccc(O)c(C2CCCCC2)c1,-5.3,-2.1,108.0*,.,.,-11.2

# Compound activity (PubChem BioAssay)
